Most compounds without a hit are left out; they make up all but 4.5% or so of the library.
PHOSPHO1 block – PHOSPHO1 (human) inhibition. recombinant PHOSPHO1, absorbance phosphatase assay. Q8TCT1. inhibition, % at 13.3 µM. 290,000 tested, 1.1% active. AID 1565; in the data active means inhibition above about 60%
RGS4 block – human RGS4 inhibition | AID 463165 | 310,000 tested, 0.45% active | B-score at 10 µM | HEK293 M3R/RGS4 inducible, Fluo-4 calcium flux; active compounds read high; triggered by carbachol at its EC20;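 active means B-score, a plate-corrected calcium signal, over three deviations above library mean, with baseline fluorescence within five deviations of library mean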;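 further: RGS4 expression induced by doxycycline in cells with stable M3 receptor; B-score is computed from the integrated fluorescence ratio over baseline after carbachol; higher B-score means a larger calcium signal and so more RGS4 inhibition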
Target sequence (P49798 whole entry, looked up): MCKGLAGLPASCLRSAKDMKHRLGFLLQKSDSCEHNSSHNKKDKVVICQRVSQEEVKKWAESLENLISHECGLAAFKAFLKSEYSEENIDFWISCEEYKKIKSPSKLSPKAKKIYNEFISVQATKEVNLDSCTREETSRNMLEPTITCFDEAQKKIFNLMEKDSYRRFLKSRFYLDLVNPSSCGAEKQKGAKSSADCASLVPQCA
MrgX1 PAM – allosterically activates human MrgX1 receptor signaling; Q96LB2; MrgX1-HEK293, Fluo-4 calcium flux, FDSS; active compounds read high; B-score at 10 µM; 310,000 tested, 0.63% active;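 active means plate-corrected calcium response at least 3 library SD above typical, normal starting fluorescence, not activating the receptor alone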;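 further: compound read alongside a low EC10 to EC30 dose of BAM8-22 agonist; peak minus trough fluorescence over baseline measured at the second addition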
Target sequence (Q96LB2 whole entry, looked up): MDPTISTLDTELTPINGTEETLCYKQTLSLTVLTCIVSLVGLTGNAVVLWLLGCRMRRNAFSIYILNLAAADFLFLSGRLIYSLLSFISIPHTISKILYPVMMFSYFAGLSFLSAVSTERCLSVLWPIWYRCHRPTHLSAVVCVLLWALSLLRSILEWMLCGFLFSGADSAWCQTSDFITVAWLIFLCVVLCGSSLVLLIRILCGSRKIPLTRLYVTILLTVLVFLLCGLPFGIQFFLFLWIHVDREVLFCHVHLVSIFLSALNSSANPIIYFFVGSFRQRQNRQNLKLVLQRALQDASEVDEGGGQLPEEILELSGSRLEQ
MrgX1 ag – activates human MrgX1 receptor signaling. MrgX1-HEK293 cells, Fluo-4 calcium fluorescence, agonist mode; active compounds read high. B-score at 10 µM. 310,000 tested, 0.44% active;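 active means calcium response B-score plate-corrected fluorescence ratio at least 3 library SD, with starting fluorescence B-score inside 5 SD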
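System – MrgX1-expressing HEK293 cells · Incubation – cells plated overnight, dye loaded 0.5 h 37 °C, 0.5 h room temperature · Technique – kinetic Fluo-4 NW fluorescence of intracellular calcium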
RGS4 pot – RGS4 potentiation or activation. HEK293 M3R/inducible RGS4, carbachol calcium flux Fluo4; active compounds read low. B-score at 10 µM. 310,000 tested, 0.92% active. AID 463111;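 active means B-score of the integrated calcium signal more than 4 SD below the library mean, with starting fluorescence not abnormally high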;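 further: negative B-score means reduced calcium response which marks RGS4 activation or potentiation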
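Also added: carbachol at ECmax as muscarinic agonist stimulus; Assay system: HEK293 cells with stable M3R and inducible RGS4; Timing: overnight RGS4 induction, 30 min dye load 37 °C, 20 min compound RT; Measured by: Fluo4-AM (2 µM) calcium-flux fluorescence, kinetic read.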
MrgX1 antag – human MrgX1 receptor antagonism, primary screen. 310,000 tested, 1.3% active. MRGX1-HEK293 calcium flux, Fluo-4, BAM8-22 antagonism; active compounds read low. Q96LB2. B-score at 10 µM. AID 588676;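 active means calcium-response B-score plate-corrected more than 3 library SD below zero, starting fluorescence within 5 deviations, no agonist response on first addition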;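 further: peak minus trough fluorescence over baseline after final BAM8-22 challenge near maximal dose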
RGS4 block valid – RGS4 inhibitor validation; 1,700 tested, 65% active; HEK293 M3R/RGS4, carbachol calcium Fluo-4 fluorescence; carbachol added at its EC20; 0 = buffer wells, 100 = carbachol control; AID 492999; calcium response, % at 10 µM; shares compounds with RGS4 block;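 active means duplicate-averaged calcium response above the buffer-only control mean plus 5 SD of those controls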;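 further: integrated fluorescence ratio F max minus min over baseline F0; higher response in RGS4-induced cells means RGS4 inhibition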
RGS4 uninduced – checks RGS4 inhibitor effects in non-induced HEK293 M3R cells. 1,900 tested, 20% active. AID 493000. shares compounds with RGS4 block. carbachol calcium Fluo-4; submaximal (EC20) carbachol stimulus; buffer wells 0%, carbachol control wells 100%. activity (percent), % at 10 µM; call rule not given here;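 further: RGS4 induction absent so cells express M3R without RGS4; higher means more calcium signal and flags a non-specific hit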
RGS4 inh ctr2 – signal in non-induced cells without carbachol, RGS4 inhibitor counter-screen; 1,900 tested, 22% active; AID 493001; HEK293 M3R/RGS4 non-induced, Fluo-4 calcium, no carbachol; normalised: buffer wells 0%, carbachol wells 100%; shares compounds with RGS4 block; calcium response (agonist-mode artifact), % at 10 µM;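 active means duplicate-averaged calcium rise in uninduced cells above buffer wells' mean plus 5 SD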
Numbers without * were called inactive; i = inactive; x = no result given.

SMILES	PHOSPHO1 block	RGS4 block	MrgX1 PAM	MrgX1 ag	RGS4 pot	MrgX1 antag	RGS4 block valid	RGS4 uninduced	RGS4 inh ctr2
COc1ccc(C2CC(c3c(O)n(CCc4ccccc4)c(=O)[nH]c3=O)=NN2)cc1OC (stereo unspecified)	16	8.1*	i	i	i	i	i	i	i
C=C1C(=O)O[C@@H]2C[C@@H](C)[C@@H]3C=CC(=O)[C@@]3(C)[C@@H](OC(=O)CC(=O)O[C@H]3[C@@H]4C(=C)C(=O)O[C@@H]4C[C@@H](C)[C@@H]4C=CC(=O)[C@]43C)[C@H]12	31	i	i	i	i	-5.3*	x	i	11%*
CCN(CC)c1ccc(C=C2C(=O)NC(=S)NC2=O)cc1	-3	36*	i	i	i	i	56%*	30%*	i
CC(=O)CC(C)(C)n1c[n+](C)nn1	-41	i	i	i	i	i	x	x	x
Cc1cc(N2CCCCC2)ccc1C=C1C(=O)N(C)C(=S)N(C)C1=O	-11	i	i	i	i	i	x	x	x
CN(C)c1ccc(/C=C/[N+](=O)[O-])cc1	7	19*	i	i	i	i	54%*	i	76%*
CCn1cc(C(=O)N2CCC3(CC2)OCCO3)c(=O)c2cc(S(=O)(=O)N3CCCC3)ccc21	11	i	i	i	i	i	x	x	x
C/C(=C\c1ccc(N(C)C)cc1)[N+](=O)[O-]	1	7.6*	i	i	i	i	24%*	62%*	14%*
O=C1C2CCCN2C(c2cccnc2)N1c1nccs1 (stereo unspecified)	18	i	i	i	i	i	x	x	x
Cc1ccccc1NP(=O)(Oc1ccccc1F)Oc1ccccc1F	1	i	i	i	-7.5*	i	i	i	i
CC1(C)NC(=O)[C@H]2CCCN21	x	i	i	i	i	i	x	x	x
CCN(CC)C(=O)Cn1cc(/C=C2\C(=O)NC(=O)N(c3ccccc3F)C2=O)c2ccccc21	x	6.6*	i	27*	i	i	38%*	i	430%*
O=C(O)c1cccc(NC(=O)N2C[C@H]3C[C@@H](C2)c2cccc(=O)n2C3)c1	-8	i	i	i	i	i	x	x	x
O=C1CC(=O)N(Cc2ccccc2)C(=S)N1	23	i	i	i	i	i	x	x	x
O=C1NC(=O)C(=Cc2ccc(-c3ccc(Cl)cc3)o2)C(=O)N1	20	14*	i	i	i	i	16%*	i	8.5%*
CCOc1cc2c(cc1OCC)-n1cccc1C(c1ccc(F)cc1)NC2 (stereo unspecified)	20	i	i	i	i	i	x	x	x
C=C(CC1CC(O)[C@]2(C)OC3CC4OC5C[C@]6(C)O[C@]7(C)CCC8OC9C[C@]%10(C)OC%11C(C)=CC(=O)OC%11CC%10OC9C[C@@H](C)C8OC7CC6O[C@]5(C)C/C=C\C4OC3CC2O1)C(=O)O (stereo partly specified)	-8	i	i	i	i	i	i	i	i
COc1cc(/C=C/[N+](=O)[O-])ccc1OC(=O)c1cccnc1	-1	49*	i	i	i	i	113%*	45%*	26%*
COc1cccc(CNC(=O)CCC(=O)N2C[C@H]3C[C@H](C2)c2cccc(=O)n2C3)c1OC	13	i	i	i	i	i	x	x	x
CC/C(=N\N1CCCCC1)c1c(O)[nH]c(=O)[nH]c1=O	13	4.7*	i	i	i	i	8.5%*	i	i
O=C1NC(=O)C(=Cc2ccc(Sc3ccccc3)o2)C(=O)N1	20	9.9*	i	i	i	i	5.0%*	i	29%*
CCCc1[nH]nc2c1C1(C(=O)N(Cc3ccccc3)c3ccccc31)C(C(=O)OC)=C(N)O2 (stereo unspecified)	5	5.9*	i	i	i	i	19%*	30%*	i
CC1CN(c2ccc([N+](=O)[O-])c3cccnc23)CC(C)N1 (stereo unspecified)	28	5.8*	i	i	i	i	i	i	i
COc1ccc(NP(=O)(Oc2ccc(Cl)cc2)Oc2ccc(Cl)cc2)cc1OC	-24	12*	i	i	i	i	42%*	i	i
COc1cc2c(cc1/C=C/[N+](=O)[O-])OCO2	-10	12*	x	x	i	x	36%*	43%*	74%*
SMILES	PHOSPHO1 block	RGS4 block	MrgX1 PAM	MrgX1 ag	RGS4 pot	MrgX1 antag	RGS4 block valid	RGS4 uninduced	RGS4 inh ctr2
O=C1NC(=O)N(c2ccc3c(c2)OCO3)C(=O)/C1=C/c1cccs1	35	13*	i	i	i	i	18%*	34%*	i
O[C@@H]1CCCN2CCc3c([nH]c4ccccc34)[C@H]12	x	i	i	i	i	i	x	x	x
O=C(Cn1cc(C=C2C(=O)NC(=O)NC2=O)c2ccccc21)NCC1CCCO1 (stereo unspecified)	23	i	i	i	i	i	x	x	x
CN1C(=O)NC(=O)/C(=C\C=C\c2ccccc2[N+](=O)[O-])C1=O	-2	6.6*	i	i	i	i	16%*	i	10%*
Cc1c(C=C2C(=O)N(C)C(=S)N(C)C2=O)c2ccccc2n1CC(=O)NCC1CCCO1 (stereo unspecified)	8	5.1*	i	i	i	i	54%*	i	24%*
Nc1c(C(=O)NCc2ccco2)c2nc3ccccc3nc2n1CCN1CCCCC1	7	i	i	i	i	i	i	i	12%*
CN1C(=O)/C(=C/c2ccc(Cl)s2)C(=O)NC1=S	-36	9.9*	i	i	i	i	5.5%*	i	i
O=C1NC(=O)N(Cc2ccccc2)C(=O)/C1=C\C=C\c1ccco1	-15	5.5*	i	28*	i	i	19%*	i	15%*
CC/C(=N\NC(=S)Nc1ccccc1)c1c(O)[nH]c(=O)[nH]c1=O	-104	i	i	i	i	i	x	x	x
Cc1nc2ccccc2c(=O)n1-c1cccc([N+](=O)[O-])c1	-35	i	i	i	i	i	x	x	x
Cc1ccc(/C=C2\C(=O)NC(=O)N(Cc3ccccc3Cl)C2=O)o1	2	i	i	i	i	i	x	x	x
O=C(N/N=C/c1c(O)n(Cc2ccc(F)cc2)c(=O)[nH]c1=O)c1ccccc1	-10	i	i	i	i	i	x	i	i
